Results of several laboratories.
Protocols differ between the studies behind these lines.
Observed: cell growth or viability

SMILES | cell line | test | conditions | IC50 [µM]
COc1ccc(/C=C\c2cc(OC)c(OC)c(OC)c2)cc1O | L1210 |  | 48 h | 0.0028
CC(C(=O)NCCc1ccccc1)c1cccc(C(OC(=O)NCCc2ccccc2)c2ccccc2)c1 (stereo not drawn) | L1210 |  | 48 h | 8.2
C[C@@H]1C[C@H](O)[C@]2(O)O[C@@H]3C[C@@]4(C=O)[C@@H](CC[C@@H]5[C@@H]4CC[C@]4(C)[C@@H](C6=CC(=O)OC6)CC[C@]54O)C[C@H]3O[C@@H]2O1 | L6 | resazurin | 72 h | 7.5
CC(C(=O)N1CCCCC1)c1cccc(C(OC(=O)N2CCCCC2)c2ccccc2)c1 (stereo not drawn) | L1210 |  | 48 h | 15
Cc1c2oc3c(C)ccc(C(=O)N[C@@H]4C(=O)N[C@H](C(C)C)C(=O)N5CCC[C@H]5C(=O)N(C)CC(=O)N(C)[C@@H](C(C)C)C(=O)O[C@@H]4C)c3nc-2c(C(=O)N[C@@H]2C(=O)N[C@H](C(C)C)C(=O)N3CCC[C@H]3C(=O)N(C)CC(=O)N(C)[C@@H](C(C)C)C(=O)O[C@@H]2C)c(N)c1=O | GISTT1 | resazurin | 72 h | 0.07
COc1cc(C(=O)c2cc3c(-c4ccccc4)c(O)ccc3o2)cc(OC)c1OC | L1210 |  | 48 h | > 50
COc1ccc(N(C)c2nc(Cl)nc3cccnc23)cc1F | MDA-MB-453 | MTS | 72 h | 0.0042
CC(C(=O)NCc1ccccc1)c1cccc(C(OC(=O)NCc2ccccc2)c2ccccc2)c1 (stereo not drawn) | L1210 |  | 48 h | 10
N.N.[Cl][Pt][Cl] | NCI-H460 | MTT | 72 h | 3
Cc1n[nH]cc1-c1cc2nc([C@@H]3CC4CCN3CC4)[nH]c(=O)c2s1 | COLO 205 | MTT |  | 0.0367
COc1ccc2c(c1)NC(=O)CN2c1nc(Cl)nc2c1CCCC2 | MDA-MB-453 | MTS | 72 h | 0.256
CS(=O)(=O)c1ccc(S(=O)(=O)N2CCc3[nH]c4ccccc4c3C2)cc1 | L6 |  |  | > 250
C[C@@H]1C[C@H](O)[C@]2(O)O[C@@H]3C[C@@]4(C)[C@@H](CC[C@@H]5[C@@H]4CC[C@]4(C)[C@@H](C6=CC(=O)OC6)CC[C@]54O)C[C@H]3O[C@@H]2O1 | L6 | resazurin | 72 h | 7.63
CC(C(=O)NC1CCCC1)c1cccc(C(OC(=O)NC2CCCC2)c2ccccc2)c1 (stereo not drawn) | FM3A |  | 48 h | 12
CC(C)=CCOc1c2occc2cc2ccc(=O)oc12 | COLO 205 | MTT | 24 h | > 100
C[C@H]1O[C@@H](O[C@H]2[C@@H](O)C[C@H](O[C@H]3[C@@H](O)C[C@H](O[C@H]4CC[C@@]5(C)[C@H](CC[C@@H]6[C@@H]5C[C@@H](O)[C@]5(C)[C@@H](C7=CC(=O)OC7)CC[C@]65O)C4)O[C@@H]3C)O[C@@H]2C)C[C@H](O)[C@@H]1O | GISTT1 | resazurin | 72 h | 0.16
CC(C(=O)NC1CCCCC1)c1cccc(C(OC(=O)NC2CCCCC2)c2ccccc2)c1 (stereo not drawn) | L1210 |  | 48 h | 9.6
COc1cc(C(=O)c2sc3c(OC)cccc3c2N)cc(OC)c1OC | L1210 |  | 48 h | 0.033
